The values below come from ChEMBL document CHEMBL1152469, “Telithromycin resistance in Streptococcus pneumoniae is conferred by a deletion in the leader sequence of erm(B) that increases rRNA methylation” (2008).

Common to all, as to format: functional
Assay [1] concerns Streptococcus pneumoniae. Put plainly: Antimicrobial activity against telithromycin-resistant Streptococcus pneumoniae isolate P1501016 by agar dilution method. Put shortly:
(§1)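 Agar dilution MICs per CLSI agar plate preparation, plates containing 5% horse blood, incubated in ambient air 20-24 h; MICs interpreted with CLSI broth microdilution breakpoints (telithromycin ≤1 µg/ml S, 2 I, ≥4 R). Reference strain S. pneumoniae ATCC49619. Induction testing run without and with erythromycin (0.25 µg/ml).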
A general note: Agar dilution tests growth on a series of plates holding different concentrations.

The test system of assay [2] is Streptococcus pneumoniae. As to the kind of experiment: Antimicrobial activity against wild-type Streptococcus pneumoniae PC13 by agar dilution method. In outline:
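Agar dilution MICs on plates prepared per CLSI guidance and containing 5% horse blood. Plates incubated in ambient air for 20-24 h. Interpretation used CLSI broth microdilution breakpoints, with S. pneumoniae ATCC49619 as reference strain.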

The test system of assay [3] is Streptococcus pneumoniae. Put plainly: Antimicrobial activity against Streptococcus pneumoniae PC13 transformant harboring 136-bp deletion in erm(B) gene by agar dilution method. Put shortly: as §1
In assay [4] the test system is Streptococcus pneumoniae. As to the kind of experiment: Increase in erm(B) mRNA expression in Streptococcus pneumoniae PC13 transformant harboring 136-bp deletion in erm(B) gene at 0.008 ug/ml by qRT-PCR relative to baseline. Put shortly:
(§2)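 Cells grown in Tryptone Soya Broth at 37°C, 5% CO2 to OD600 0.2, in triplicate cultures per strain, without antibiotic or with telithromycin 0.008 µg/ml (erythromycin 0.25 µg/ml as a further condition). Cultures were then stabilised in RNAProtect Bacteria Reagent and pelleted. Total RNA was extracted and erm(B) mRNA quantified relative to untreated cultures.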
(In general: Real-time PCR tracks product formation cycle by cycle.)

Assay [5] concerns Streptococcus pneumoniae. Put plainly: Increase in erm(B) mRNA expression in wild-type Streptococcus pneumoniae PC13 at 0.008 ug/ml by qRT-PCR relative to baseline. Put shortly: as §2
Assay [6] deals with Streptococcus pneumoniae. As to the kind of experiment: Increase in dimethylation at position A2058 of 23S rRNA of wild type Streptococcus pneumoniae PC13 at 0.008 ug/ml by phosphorimager scanning relative to baseline. Put shortly: (§3)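 Cells grown in Tryptone Soya Broth at 37°C, 5% CO2 to OD600 0.2, either untreated, with telithromycin 0.008 µg/ml, or with erythromycin 0.25 µg/ml. Total RNA extracted. A primer complementary to 23S rRNA G2061-U2079 was extended by reverse transcriptase on 1.5 pmol rRNA with dTTP, dCTP and ddGTP. Triplicate reactions run on denaturing gels beside a sequencing ladder and quantified by phosphorimager.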

In assay [7] the test system is Streptococcus pneumoniae. As to the kind of experiment: Increase in dimethylation at position A2058 of 23S rRNA of wild type Streptococcus pneumoniae PC13 at 0.25 ug/ml by phosphorimager scanning relative to baseline. In outline: as §3
Assay [8] concerns Streptococcus pneumoniae. Put plainly: Increase in dimethylation at position A2058 of 23S rRNA of Streptococcus pneumoniae PC13 transformant harboring 136-bp deletion in erm(B) gene at 0.008 ug/ml by phosphorimager scanning relative to baseline. Put shortly:
(§4)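 Cells grown in TSB at 37°C, 5% CO2 to OD600 0.2, untreated or with telithromycin (0.008 µg/ml) or erythromycin (0.25 µg/ml), three cultures per condition. Total RNA extracted. Primer extension across G2061-U2079 of 23S rRNA on 1.5 pmol rRNA with reverse transcriptase, ddGTP mix in test samples, done in triplicate. Products run on denaturing polyacrylamide gels, quantified by phosphorimager as % A2058 dimethylation.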

The test system of assay [9] is Streptococcus pneumoniae. Put plainly: Increase in dimethylation at position A2058 of 23S rRNA of Streptococcus pneumoniae isolate P1501016 at 0.008 ug/ml by phosphorimager scanning relative to baseline. In outline:
as §3

Assay [10] deals with Streptococcus pneumoniae. Put plainly: Increase in erm(B) mRNA expression in Streptococcus pneumoniae […] transformant harboring 136-bp deletion in erm(B) gene at 0.25 ug/ml by qRT-PCR relative to baseline. In outline: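 Strains grown in TSB at 37°C, 5% CO2 to OD600 0.2, untreated or with erythromycin (0.25 µg/ml), three cultures per condition. Cells stabilised in RNAProtect before RNA extraction. erm(B) mRNA quantified relative to the untreated culture. Means compared by paired t test at the 95% level.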

In assay [11] the test system is Streptococcus pneumoniae. Put plainly: Increase in erm(B) mRNA expression in wild type Streptococcus pneumoniae PC13 at 0.25 ug/ml by qRT-PCR relative to baseline. Put shortly:
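Cultures grown in triplicate in Tryptone Soya Broth at 37°C, 5% CO2 to OD600 0.2, without antibiotic or with erythromycin 0.25 µg/ml. Cells stabilised in RNAProtect, then RNA extracted for relative quantification of erm(B) mRNA against untreated cells.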

Assay [12] relates to Streptococcus pneumoniae. As to the kind of experiment: Increase in dimethylation at position A2058 of 23S rRNA of Streptococcus pneumoniae PC13 transformant harboring 136-bp deletion in erm(B) gene at 0.25 ug/ml by phosphorimager scanning relative to baseline. Put shortly:
as §4

Assay [13] relates to Streptococcus pneumoniae. As to the kind of experiment: Increase in dimethylation at position A2058 of 23S rRNA of Streptococcus pneumoniae isolate P1501016 at 0.25 ug/ml by phosphorimager scanning relative to baseline. In outline:
as §3

For assay [14], the system named is Streptococcus pneumoniae. As to the kind of experiment: Increase in lag phase of growth for wild type Streptococcus pneumoniae PC13 assessed as doubling time at 1 ug/ml. Put shortly:
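Glycerol stocks diluted 1:100 into Tryptone Soya Broth with or without erythromycin 1 µg/ml and incubated at 37°C, 5% CO2. OD600 read every 30 min, and doubling time calculated over exponential growth.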

The subject of assay [15] is Streptococcus pneumoniae. Put plainly: Increase in lag phase of growth for Streptococcus pneumoniae PC13 transformant harboring 136-bp deletion in erm(B) gene assessed as doubling time at 1 ug/ml. Put shortly:
(§5)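 Inoculated from glycerol stocks 1:100 into TSB with or without erythromycin (1 µg/ml), 37°C in 5% CO2. OD600 read every 30 min; doubling time calculated over exponential growth.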

The test system of assay [16] is Streptococcus pneumoniae. As to the kind of experiment: Increase in lag phase of growth for telithromycin-resistant Streptococcus pneumoniae isolate P1501016 assessed as doubling time at 1 ug/ml. In outline: as §5

Converted amounts (≈) assume the structure as drawn.

The MIC is the lowest concentration that inhibits growth of the organism. Lower therefore signals inhibition by little substance. Turning to `CN(C)[C@@H]1C(O)=C(C(N)=O)C(=O)[C@@]2(O)C(O)=C3C(=O)c4c(O)cccc4[C@@](C)(O)[C@H]3C[C@@H]12` [TETRACYCLINE], the minimal inhibitory concentration (MIC) against Streptococcus pneumoniae [1] is 4 mg/L (≈ 9 µM); against Streptococcus pneumoniae [2], 16 mg/L (≈ 36 µM); in the assay with Streptococcus pneumoniae [3], 16 mg/L (≈ 36 µM).
Regarding `CC[C@H]1OC(=O)[C@H](C)C(=O)[C@H](C)[C@@H](O[C@@H]2O[C@H](C)C[C@H](N(C)C)[C@H]2O)[C@](C)(OC)C[C@@H](C)C(=O)[C@H](C)[C@H]2N(CCCCn3cnc(-c4cccnc4)c3)C(=O)O[C@]12C` [TELITHROMYCIN], the MIC in the assay with Streptococcus pneumoniae [1] was determined as 8 mg/L (≈ 9.85 µM); with Streptococcus pneumoniae [2], 0.06 mg/L (≈ 0.0739 µM); in the assay with Streptococcus pneumoniae [3] it was 16 mg/L (≈ 19.7 µM). The “fold change (FC)” value in the assay on Streptococcus pneumoniae [4] was determined as 1.31; in the assay with Streptococcus pneumoniae [5], 0.66. Also, the Activity is on record as 29% in the assay with Streptococcus pneumoniae [6], 46% in the assay on Streptococcus pneumoniae [7], 64% in the assay on Streptococcus pneumoniae [8] and 66% with Streptococcus pneumoniae [9].
For the molecule `CC[C@H]1OC(=O)[C@H](C)[C@@H](O[C@H]2C[C@@](C)(OC)[C@@H](O)[C@H](C)O2)[C@H](C)[C@@H](O[C@@H]2O[C@H](C)C[C@H](N(C)C)[C@H]2O)[C@](C)(OC)C[C@@H](C)C(=O)[C@H](C)[C@@H](O)[C@]1(C)O` [CLARITHROMYCIN], the MIC in the assay with Streptococcus pneumoniae [1] and against Streptococcus pneumoniae [2] was more than 256 mg/L each time.
With `CC[C@H]1OC(=O)[C@H](C)[C@@H](O[C@H]2C[C@@](C)(OC)[C@@H](O)[C@H](C)O2)[C@H](C)[C@@H](O[C@@H]2O[C@H](C)C[C@H](N(C)C)[C@H]2O)[C@](C)(O)C[C@@H](C)C(=O)[C@H](C)[C@@H](O)[C@]1(C)O` [ERYTHROMYCIN], the MIC against Streptococcus pneumoniae [1] and against Streptococcus pneumoniae [2] was more than 256 mg/L each time. The “fold change (FC)” value turned out to be 4.98 in the assay with Streptococcus pneumoniae [10] and 2.57 in the assay with Streptococcus pneumoniae [11]. For the same molecule, the Activity came to 72% in the assay on Streptococcus pneumoniae [12]; 68% in the assay with Streptococcus pneumoniae [13]; 53 min in the assay with Streptococcus pneumoniae [14]; 52.5 min in the assay with Streptococcus pneumoniae [15]; 43.3 min in the assay on Streptococcus pneumoniae [16].
`CCC[C@@H]1C[C@@H](C(=O)N[C@@H]([C@H]2O[C@H](SC)[C@H](O)[C@@H](O)[C@H]2O)[C@H](C)Cl)N(C)C1` [CLINDAMYCIN]: the MIC in the assay on Streptococcus pneumoniae [1] and with Streptococcus pneumoniae [2] was more than 256 mg/L in each case.
